The results in this text go back to ChEMBL document CHEMBL4354800, “Amphiphilic nebramine-based hybrids Rescue legacy antibiotics from intrinsic resistance in multidrug-resistant Gram-negative bacilli” (Eur J Med Chem, 2019).

Some results are limits rather than exact numbers.

For data set [1], the system named is Klebsiella pneumoniae. The data set can be described thus: Potentiation of minocycline-induced antibacterial activity against Klebsiella pneumoniae 116381 assessed as fold reduction in minocycline MIC at 7.5 uM incubated for 18 hrs by broth dilution method. The data set is classed as functional. The essentials: (§1)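 Antibiotic MIC determined by CLSI broth microdilution (MHB, 5 × 10^5 CFU/mL, 18 h, 37 °C), once alone and once with a fixed concentration of the adjuvant. Potentiation is the ratio of the antibiotic MIC alone to its MIC in the presence of the adjuvant.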

Data set [2] concerns Pseudomonas aeruginosa. Briefly: Synergistic antibacterial activity against MDR/XDR Pseudomonas aeruginosa isolate PA264-104354 harboring GyrA T83I mutant assessed as fractional inhibitory concentration index in presence of moxifloxacin incubated for 18 hrs by broth microdilution method. Type of data set: functional. The essentials:
(§2)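 Checkerboard synergy assay. Antibiotic and adjuvant in twofold dilutions in Mueller-Hinton broth. Inoculum 5 × 10^5 CFU/mL from a 0.5 McFarland suspension, 18 h at 37 °C, MIC read by turbidity and confirmed at 590 nm. FIC = MIC in combination / MIC alone for each agent, FICI = sum. Interpreted as ≤0.5 synergy, 0.5–4 no interaction, >4 antagonism.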
For orientation: In broth dilution the organism is exposed to a series of concentrations in liquid medium.

In data set [3] the test system is Pseudomonas aeruginosa. Briefly: Synergistic antibacterial activity against MDR/XDR Pseudomonas aeruginosa isolate PA264-104354 harboring GyrA T83I mutant assessed as fractional inhibitory concentration index in presence of ciprofloxacin incubated for 18 hrs by broth microdilution method. The data set is classed as functional. The essentials:
as §2

In data set [4] the test system is Pseudomonas aeruginosa. The data set can be described thus: Potentiation of ciprofloxacin-induced antibacterial activity against MDR/XDR Pseudomonas aeruginosa isolate PA262-101856 harboring GyrA T83I mutant assessed as fold reduction in ciprofloxacin MIC at 7.5 uM incubated for 18 hrs by broth microdilution method. Type of data set: functional.
Data set [5] deals with Pseudomonas aeruginosa. Briefly: Potentiation of moxifloxacin-induced antibacterial activity against MDR/XDR Pseudomonas aeruginosa isolate PA259-96918 harboring GyrA T83I mutant assessed as fold reduction in moxifloxacin MIC at 7.5 uM incubated for 18 hrs by broth microdilution method. Type of data set: functional. The essentials: (§3)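 CLSI broth microdilution. Overnight cultures were set to 0.5 McFarland in saline, diluted 1:50 in Mueller-Hinton broth to a final 5 × 10^5 CFU/mL, and incubated 18 h at 37 °C against 2-fold antibiotic dilutions. A fixed adjuvant level was present throughout. MIC = lowest concentration with no visible turbidity, confirmed at 590 nm. Potentiation = fold drop in antibiotic MIC versus antibiotic alone.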

Data set [6] relates to Pseudomonas aeruginosa. The data set can be described thus: Potentiation of rifampicin-induced antibacterial activity against MDR/XDR Pseudomonas aeruginosa isolate 101885 harboring GyrA T83I mutant assessed as fold reduction in rifampicin MIC at 7.5 uM incubated for 18 hrs by broth microdilution method. The data set is classed as functional. The essentials:
as §3

For data set [7], the system named is Pseudomonas aeruginosa. The data set can be described thus: Potentiation of minocycline-induced antimicrobial activity against MDR/XDR Pseudomonas aeruginosa isolate PA264-104354 harboring GyrA Thr83Ile mutant assessed as minocycline MIC50 incubated for 18 hrs by broth microdilution method (reference value: 16 microg/ml). Type of data set: functional. The following applies: isolate PA264-104354, 18 h.

Data set [8] concerns Pseudomonas aeruginosa. The data set can be described thus: Potentiation of rifampicin-induced antimicrobial activity against MDR/XDR Pseudomonas aeruginosa isolate 100036 harboring GyrA Thr83Ile mutant assessed as rifampicin MIC50 incubated for 18 hrs by broth microdilution method (reference value: 8 microg/ml). The following applies: isolate 100036, 18 h. Type of data set: functional.

The test system of data set [9] is Acinetobacter baumannii. The data set can be described thus: Antimicrobial activity against multidrug-resistant Acinetobacter baumannii AB031 incubated for 18 hrs by broth dilution method. Type of data set: functional. The following applies: AB031, 18 h. The essentials: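 Broth microdilution per CLSI: overnight cultures set to 0.5 McFarland in saline, diluted 1:50 in Mueller-Hinton broth to a final 5 × 10^5 CFU/mL, added to 2-fold serial dilutions, incubated 18 h at 37 °C; MIC is the lowest concentration without visible turbidity, confirmed at 590 nm.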

Data set [10] relates to Enterobacter cloacae. The data set can be described thus: Potentiation of minocycline-induced antibacterial activity against Enterobacter cloacae 117029 assessed as fold reduction in minocycline MIC at 7.5 uM incubated for 18 hrs by broth dilution method. The data set is classed as functional. The method, boiled down:
as §1

For data set [11], the system named is Klebsiella pneumoniae. The data set can be described thus: Potentiation of rifampicin-induced antibacterial activity against Klebsiella pneumoniae 116381 assessed as fold reduction in rifampicin MIC at 7.5 uM incubated for 18 hrs by broth dilution method. The data set is classed as functional. The essentials:
as §1

Data set [12] relates to Acinetobacter baumannii. Briefly: Synergistic antibacterial activity against multidrug-resistant Acinetobacter baumannii 110193 assessed as fractional inhibitory concentration index in presence of rifampicin incubated for 18 hrs by broth dilution method. The data set is classed as functional.
Data set [13] concerns Escherichia coli. Briefly: Synergistic antibacterial activity against Escherichia coli ATCC 25922 assessed as fractional inhibitory concentration index in presence of rifampicin incubated for 18 hrs by broth dilution method. Type of data set: functional. The essentials:
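Checkerboard titration of the adjuvant against the antibiotic, run under the CLSI microdilution conditions (MHB, 5 × 10^5 CFU/mL, 18 h, 37 °C). Each agent's FIC is its MIC in combination divided by its MIC alone; FICI is the sum of the two FICs. FICI ≤0.5 was read as synergy, >0.5–4.0 as no interaction, and >4.0 as antagonism.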

Data set [14] deals with Acinetobacter baumannii. The data set can be described thus: Potentiation of minocycline-induced antibacterial activity against […] Acinetobacter baumannii ATCC 17978 assessed as fold reduction in minocycline MIC at 4.1 uM incubated for 18 hrs by broth dilution method. The data set is classed as functional. The essentials:
as §3

A short description of data set [15]: Hemolytic activity against porcine erythrocytes assessed as hemoglobin release at 512 ug/ml incubated for 1 hr by spectrophotometric analysis relative to control. The data set is classed as ADME, cell-based, Sus scrofa, Erythrocyte. The following applies: pig, read-out: Activity. The method, boiled down:
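Porcine erythrocytes were washed three times in PBS and used at 3 × 10^8 cells/mL final. Compounds were serially diluted in PBS at twice the final concentration, mixed with an equal volume of cells, and incubated 1 h at 37 °C. After centrifugation (1000 g, 4 °C, 10 min), hemoglobin in the supernatant was read at 570 nm. Percent hemolysis was scaled between PBS (0%) and 0.1% Triton X-100 (100%).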

Data set [16] concerns Pseudomonas aeruginosa. Briefly: Antimicrobial activity against XDR Pseudomonas aeruginosa isolate PA264 infected in Galleria mellonella larvae assessed as survival rate at 75 mg/kg co-administered with 75 mg/kg rifampicin at 2 hrs post-inoculation measured after 18 hrs relative to control. The data set is classed as functional. The method, boiled down: (§4)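 G. mellonella larvae were injected with ~5 CFU of P. aeruginosa PA264 (10 µL of 5 × 10^2 CFU/mL in PBS) and held 2 h at 37 °C. A single 10 µL injection followed: monotherapy or rifampicin + compound (25+25, 50+50 or 75+75 mg/kg), with PBS as control. Larvae kept at 37 °C were scored every 6 h to 24 h; dead = no response to touch. n = 30 (two runs of 15); Kaplan-Meier.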

Data set [17] concerns Pseudomonas aeruginosa. The data set can be described thus: Antimicrobial activity against XDR Pseudomonas aeruginosa isolate PA264 infected in Galleria mellonella larvae assessed as survival rate at 25 mg/kg co-administered with 25 mg/kg rifampicin at 2 hrs post-inoculation measured after 24 hrs relative to control. The data set is classed as functional. The method, boiled down: as §4

Data set [18] deals with Pseudomonas aeruginosa. The data set can be described thus: Potentiation of ciprofloxacin-induced antibacterial activity against MDR/XDR Pseudomonas aeruginosa isolate 101243 devoid of GyrA T83I mutant assessed as fold reduction in ciprofloxacin MIC at 9 uM incubated for 18 hrs by broth microdilution method. The data set is classed as functional.
Data set [19] deals with Pseudomonas aeruginosa. The data set can be described thus: Potentiation of rifampicin-induced antibacterial activity against MDR/XDR Pseudomonas aeruginosa isolate 101885 harboring GyrA T83I mutant assessed as fold reduction in rifampicin MIC at 9 uM incubated for 18 hrs by broth microdilution method. The data set is classed as functional. The method, boiled down: as §3

Regarding `COc1c(N2C[C@@H]3CCCN(CCCCCCCCCCCCO[C@@H]4[C@@H](O)[C@H](N)C[C@H](N)[C@H]4O[C@H]4O[C@H](CN)[C@@H](O)C[C@H]4N)[C@@H]3C2)c(F)cc2c(=O)c(C(=O)O)cn(C3CC3)c12.Cl.Cl.Cl.Cl.Cl`, the “fold change (FC)” value is listed as 16 in [1]; 4 in data set [4]; 16 in data set [5]; 128 in data set [6]; 16 in [10]; “>=1024” in [11]. The “fractional inhibitory concentration index (FICI)” value in data set [2] was 0.09; in data set [3], 0.16; in [12], 0.031 - 0.047. Besides, the MIC50 in [7] was found to be 0.5 µg/mL; in data set [8], 0.06 µg/mL. The compound also registered an MIC in data set [9] of 128 µg/mL.
As to `Cl.Cl.Cl.Cl.Cl.NC[C@H]1O[C@H](O[C@H]2[C@H](OCCCCCCCCCCCCN3CCN(c4cc5c(cc4F)c(=O)c(C(=O)O)cn5C4CC4)CC3)[C@@H](O)[C@H](N)C[C@@H]2N)[C@H](N)C[C@@H]1O`, the “fractional inhibitory concentration index (FICI)” value in data set [13] turned out to be 0.133. Further, in data set [14], the “fold change (FC)” value was 2. Besides, the hemolysis at 1 h, 512 ug/ml in data set [15] was less than 10%. The survival at 75 mg/kg in data set [16] was found to be 87%. Also, in data set [17], the survival at 25 mg/kg turned out to be 13%.
`Cl.Cl.Cl.Cl.Cl.Cl.NC[C@H]1O[C@H](O[C@H]2[C@H](OCCCCCCCCCCN3CCN(Cc4cccc5ccccc45)CC3)[C@@H](O)[C@H](N)C[C@@H]2N)[C@H](N)C[C@@H]1O`: the “fold change (FC)” value in data set [18] is 4; in data set [19], 128.

As a reminder, the MIC50 is an inhibitory concentration at the 50% level, which refers to growth in some studies and to a panel of isolates in others. The MIC is the least concentration at which growth counts as inhibited. A high value points to a less susceptible organism.
